Test [1] in a line: Inhibition of biotinylated PEX5 (unknown origin)/N-terminal His-tagged Trypanosoma brucei PEX14 (19 to 84 residues) expressed in Escherichia coli BL21 by AlphaScreen assay. In a few lines:
(§1)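 Streptavidin donor and Ni-chelate acceptor beads each 5 μg/mL. Inhibitor serial dilutions at constant 5% DMSO.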

Test [2] can be described thus: Inhibition of biotinylated PEX5 (unknown origin)/N-terminal His-tagged Trypanosoma cruzi PEX14 (19 to 84 residues) expressed in Escherichia coli BL21 by AlphaScreen assay. In a few lines: as §1
(In Alpha technology, singlet oxygen from a donor bead excites a nearby acceptor bead.)

Test [3] in a line: Binding affinity to Ni-NTA-ATTO647-labeled N-terminal His-tagged Trypanosoma brucei PEX14 (19 to 84 residues) expressed in Escherichia coli BL21 assessed as dissociation constant by MST assay. In a few lines:
(§2)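 PEX14 N-terminal domain (aa 19–84, N-His), purified by Ni-NTA and then SEC in PBS, labeled with Ni-NTA-ATTO647 at protein:label 2:1 for 1 h at room temperature in the dark. Buffer: 50 mM Tris-HCl pH 7.4, 150 mM NaCl, 10 mM MgCl2, 0.0125% Tween 20. Labeled protein 200 nM with inhibitor serial dilution, 5% DMSO. Triplicates; Kd from MST fit; mean of n = 3.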

The nature of test [4]: Binding affinity to Ni-NTA-ATTO647-labeled N-terminal His-tagged Trypanosoma cruzi PEX14 (19 to 84 residues) expressed in Escherichia coli BL21 assessed as dissociation constant by MST assay. In a few lines:
as §2

Test [5] concerns Trypanosoma brucei brucei. Kind of test: Trypanocidal activity against bloodstream form of Trypanosoma brucei brucei incubated for 66 hrs by resazurin dye based assay. It is filed as functional, organism-based. In a few lines:
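T. b. brucei Lister 427 bloodstream form in HMI-11 with 10% FBS, 37 °C, 5% CO2. Ten-point 1:1 serial dilutions in quadruplicate; final 2×10^3 parasites/mL. After 66 h, resazurin was added and plates incubated to 72 h. Fluorescence ex 530/em 585 nm, medium background subtracted, survival normalized to no-compound well. IC50 from sigmoidal nonlinear regression.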
For orientation: The colour change of resazurin is a common sign of viable cells or microbes.

As for `CCN1C(=O)c2ccccc2Oc2cc(NC(=O)Cc3ccc(F)cc3)ccc21`, the values for the EC50 in test [1] and in test [2] were 875 µM and 4590 µM, respectively. Besides, the Kd was found to be 131 µM in test [3] and 124 µM in test [4]. Half-maximal inhibition in test [5] (IC50) required 8.12 µM.
On the same counts, the results for `CCN1C(=O)c2ccccc2Oc2cc(NC(=O)Cc3ccc(Cl)cc3)ccc21` are 54 µM, 2370 µM, 385 µM, 2800 µM and 5.39 µM.
On the same counts, the results for `CCN1C(=O)c2ccccc2Oc2cc(NS(=O)(=O)c3ccccc3)ccc21` are 935 µM, 778 µM, 20 µM, 12 µM and 7.1 µM.
In the same order, the values of `CCN1C(=O)c2ccccc2Sc2cc(NC(=O)Cc3ccc(F)cc3)ccc21` are 230 µM, 637 µM, 951 µM, 56 µM and 5.4 µM.
On to `CCN1C(=O)c2ccccc2Oc2cc(NC(=O)Cc3cccc(Cl)c3)ccc21`, for which the 50% effective concentration (EC50) in test [1] is 500 µM; in test [2], 2930 µM. The Kd worked out at 44 µM in test [3] and 64 µM in test [4]. Besides, half-maximal inhibition in test [5] (IC50) was put at 7.38 µM.
For `CCN1C(=O)c2ccccc2Oc2cc(NC(=O)Cc3cscn3)ccc21`, the values for the Kd in test [3] and in test [4] were 61000 µM and 1700 µM, respectively. Besides, 57.5 µM corresponded to half-maximal inhibition in test [5] (IC50).
For the compound `CCN1C(=O)c2ccccc2Oc2cc(NC(=O)Oc3ccccc3)ccc21`, the figures for the EC50 in test [1] and in test [2] were 250 µM and 3590 µM, respectively. The Kd was 232 µM in test [3] and 100000 µM in test [4]. This compound also returned an IC50 in test [5] of 52.8 µM.
With `CCN1C(=O)c2ccccc2Oc2cc(NC(=O)Cn3nnc4ccccc43)ccc21`, the EC50 was 351 µM in test [1] and 13000 µM in test [2]. Moreover, the Kd is 14 µM in test [3] and 3 µM in test [4]. Half-maximal inhibition in test [5] (IC50) required 7.9 µM.
On the same counts, the results for `CCN1C(=O)c2ccccc2Oc2cc(NS(=O)(=O)Cc3ccccc3)ccc21` are 3630 µM, 6830 µM, 158 µM, 252 µM and 19.4 µM.
On the same counts, the results for `CCN1C(=O)c2ccccc2Oc2cc(NC(=O)Cc3cccc4ccccc34)ccc21` are 69 µM, 4520 µM, 147 µM, 42 µM and 6.35 µM.
As to `CC(C)N1C(=O)c2cccnc2[S+]([O-])c2cc(NC(=O)Cc3ccc(F)cc3)ccc21` (stereo unspecified), in test [1], it took 1730 µM to reach a half-maximal effect (EC50).
In the case of `CCN1C(=O)c2ccccc2Oc2cc(NC(=O)Cc3cccnc3)ccc21`, the EC50 in test [1] turned out to be 843 µM; in test [2], 1230 µM. Besides, the Kd in test [3] amounted to 1460 µM; in test [4], 3450 µM. Further, in test [5], the IC50 was 29.4 µM.
In the same order, the values of `CCN1C(=O)c2ccccc2Oc2cc(NC(=O)Cc3ccsc3)ccc21` are 825 µM, 2360 µM, 29 µM, 9 µM and 8.3 µM.
In the same order, the values of `CCN1C(=O)c2ccccc2Oc2cc(NC(=O)[C@@H](N)c3ccccc3)ccc21` are 253 µM, 421 µM, 625 µM, 10200 µM and 13.4 µM.
In the same order, the values of `CS(=O)(=O)N1C(=O)c2ccccc2Oc2cc(NC(=O)Cc3ccc(F)cc3)ccc21` are 422 µM, 10300 µM, 2 µM, 3000 µM and 19.3 µM.
As for `CCN1C(=O)c2ccccc2Oc2cc(NC(=O)Cc3c[nH]c4ccccc34)ccc21`, the EC50 was determined as 109 µM in test [1] and 677 µM in test [2]. Further, the Kd in test [3] stood at 13 µM; in test [4] it was 9 µM. In test [5], this compound showed an IC50 of 13.7 µM.
The compound `COC(=O)N1C(=O)c2ccccc2Oc2cc(NC(=O)Cc3ccc(F)cc3)ccc21` gave an EC50 in test [1] of 480 µM. Also, the results for the Kd in test [3] and in test [4] were 369 µM and 258 µM, respectively. In addition, it took 7.7 µM to reach half-maximal inhibition in test [5] (IC50).
As to `CCN1C(=O)c2ccccc2Oc2cc(NC(=O)[C@@H](NC(=O)OC(C)(C)C)c3ccccc3)ccc21`, the concentration for a half-maximal effect (EC50) in test [1] was 318 µM; in test [2], 1610 µM. Moreover, the results for the Kd in test [3] and in test [4] were 380 µM and 2 µM, respectively. The IC50 in test [5] came out at 58.5 µM.
As for `CC(C)N1C(=O)c2cccnc2Sc2cc(NC(=O)Cc3ccc(F)cc3)ccc21`, the figures for the EC50 in test [1] and in test [2] were 1050 µM and 2290 µM, respectively. Besides, the results for the Kd in test [3] and in test [4] were 24 µM and 5 µM, respectively. Besides, in test [5], the IC50 came to 0.86 µM.
Turning to `O=C(Cc1ccc(F)cc1)Nc1ccc2c(c1)Oc1ccccc1C(=O)N2`, the half-maximal effective concentration (EC50) in test [1] was found to be 11000 µM; in test [2] it was 551 µM. Moreover, the IC50 in test [5] stood at 20.7 µM.
As to `COC(=O)CN1C(=O)c2ccccc2Oc2cc(NC(=O)Cc3ccc(F)cc3)ccc21`, the EC50 amounted to 7230 µM in test [1] and 4590 µM in test [2]. This compound displayed an IC50 in test [5] of 11.6 µM.
On to `CCN1C(=O)c2ccccc2Oc2cc(NC(=O)Cc3ccccc3)ccc21`, for which the EC50 in test [1] was found to be 1090 µM; in test [2], 788 µM. The compound also had an IC50 in test [5] of 13.3 µM.
Consider `CCN1C(=O)c2ccccc2Oc2cc(NC(=O)Cc3cnccn3)ccc21`, for which the EC50 in test [1] is 741 µM; in test [2], 1930 µM. Further, the Kd in test [3] was 840 µM. Moreover, it took 47.6 µM to reach half-maximal inhibition in test [5] (IC50).

As usually defined, the EC50 is the concentration needed to bring the measured effect to its halfway point. A word on the Kd: it is the free concentration of one partner at which half of the binding sites on the other are occupied at equilibrium, for simple one-to-one binding. One may read the IC50 as the point on the concentration scale where inhibition reaches its midpoint. The low end stands for greater potency in that assay, the high end for weaker potency in that assay.
